Source: ChEMBL document CHEMBL1130289, “Polyanion inhibitors of human immunodeficiency virus and other viruses. 5. Telomerized anionic surfactants derived from amino acids” (J Med Chem, 1997)

Tests used:
[1] = system: Human immunodeficiency virus 1; assay: Inhibitory concentration required to inhibit HIV-induced cytopathicity in CEM-4 cells by 50% based in the MTT assay; type: functional, organism-based; settings: Human immunodeficiency virus 1, CEM-4
CEM-4 = assay: Cytotoxic concentration required to reduce the viability of uninfected cells by 50% after 5 days of incubation in the presence on CEM-4 cells.; type: functional; settings: Homo sapiens, CEM-4, 120 h
In short: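 Uninfected CEM-4 cells were incubated with compound for 5 days. CC50 is the concentration that reduced viability by 50%. Values average at least two separate experiments.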

[2] = system: Human immunodeficiency virus 1; assay: Inhibitory concentration required to inhibit HIV-induced cytopathicity in CEM-4 cells by 50% based in the MTT assay; Not active; type: functional, organism-based
[3] = system: Vesicular stomatitis virus; assay: Concentration required to inhibit vesicular stomatitis induced cytopathicity in E6SM cells by 50%; type: functional, organism-based
Vero = assay: Minimum cytotoxic concentration required to cause a microscopically detectable alteration of normal cell morphology in Vero cells; type: functional, Chlorocebus sabaeus
In short: (§1)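 Uninfected E6SM, HeLa or Vero cells were exposed to compound and examined by microscopy. MCC is the lowest concentration causing a detectable alteration of normal cell morphology.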

[4] = system: Human immunodeficiency virus 1; assay: Concentration required to inhibit by 50% syncytium formation between MOLT-4 cells and HIV-1(IIIB); type: functional, organism-based; settings: Human immunodeficiency virus 1, MOLT-4
In short: (§2)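 Uninfected MOLT-4 cells were co-cultured with HUT-78 cells chronically infected with HIV-1 (IIIB) or HIV-2 (ROD), in the presence of compound. The end point was syncytium formation, and IC50 is the concentration giving 50% inhibition. Values are means of two separate experiments.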

E6SM = assay: Minimum cytotoxic concentration required to cause a microscopically detectable alteration of normal cell morphology in E6SM cells; type: functional, Homo sapiens; in short: as §1
Human alphaherpesvirus 1 [5] = assay: Concentration required to inhibit HSV-1(KOS) induced cytopathicity in E6SM cells by 50%; settings: Human alphaherpesvirus 1, E6SM
Semliki Forest virus = assay: Concentration required to inhibit forest induced cytopathicity in Vero cells by 50%; type: functional, organism-based
In short: (§3)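 Virus was added to the cell monolayers in the presence of compound. Incubation continued until the viral cytopathic effect was scored. IC50 is the concentration that reduced virus-induced cytopathicity by 50%.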

[6] = system: Human immunodeficiency virus 2; assay: Concentration required to inhibit by 50% syncytium formation between MOLT-4 cells and HIV-2 (ROD) infected HUT-78 cells; type: functional, organism-based; settings: Human immunodeficiency virus 2, MOLT-4; in short: as §2
[7] = system: Human immunodeficiency virus 2; assay: Concentration required to inhibit HIV-2 induced cytopathicity in MT-4 cells by 50%; type: functional, organism-based; settings: Human immunodeficiency virus 2, MT4
In short: (§4)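 MT-4 cells were infected with HIV-1 (strain HTLV-IIIB/LAI) or HIV-2 (strain LAV-2 ROD) and exposed to compound. IC50 is the concentration that inhibited HIV-induced cytopathicity by 50%. Values are means of two separate experiments.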

Human alphaherpesvirus 1 [8] = assay: Concentration required to inhibit HSV-1 TK-(B2006) induced cytopathicity in E6SM cells by 50%; settings: Human alphaherpesvirus 1, E6SM
Vaccinia virus = assay: Concentration required to inhibit Vaccinia induced cytopathicity in E6SM cells by 50%; type: functional, organism-based; settings: Orthopoxvirus vaccinia
Human alphaherpesvirus 2 = assay: Concentration required to inhibit HSV-2(G) induced cytopathicity in E6SM cells by 50%; settings: Human alphaherpesvirus 2, E6SM
[9] = system: Human immunodeficiency virus 1; assay: Concentration required to inhibit HIV-1 induced cytopathicity in MT-4 cells by 50%; type: functional, organism-based; settings: Human immunodeficiency virus 1, MT4; in short: as §4
MT4 = assay: Concentration required to reduce the viability of mock-infected MT-4 cells by 50%; type: functional; settings: Homo sapiens
In short: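 Mock-infected MT-4 cells were exposed to compound. CC50 is the concentration that reduced cell viability by 50%. Values are means of two separate experiments.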

Sindbis virus = assay: Concentration required to inhibit Sindbis induced cytopathicity in Vero cells by 50%; type: functional, organism-based; in short: as §3
[10] = system: Mammalian orthoreovirus 1; assay: Concentration required to inhibit reovirus-1 induced cytopathicity in Vero cells by 50%; type: functional, organism-based; settings: Mammalian orthoreovirus 1, Vero; in short: as §3
Human betaherpesvirus 5 [11] = assay: Concentration required to inhibit HCMV(Davis) induced cytopathicity in HEL cells by 50%; type: functional, organism-based; settings: Human betaherpesvirus 5, HEL; in short: as §3
HeLa = assay: Minimum cytotoxic concentration required to cause a microscopically detectable alteration of normal cell morphology in HeLa cells; type: functional, Homo sapiens; in short: as §1
HEL = assay: Minimum cytotoxic concentration required to cause a microscopically detectable alteration of normal cell morphology in HEL cells; type: functional, Homo sapiens
Junin virus = assay: Concentration required to inhibit Junin induced cytopathicity in Vero cells by 50%; type: functional, organism-based; settings: Mammarenavirus juninense
Poliovirus 1 = assay: Concentration required to inhibit Polio-1 induced cytopathicity in HeLa cells by 50%; type: functional, organism-based; settings: Enterovirus C
Human betaherpesvirus 5 [12] = assay: Concentration required to inhibit HCMV(AD169) induced cytopathicity in HEL cells by 50%; type: functional, organism-based; settings: Human betaherpesvirus 5, HEL; in short: as §3
Tacaribe virus = assay: Concentration required to inhibit Tacaribe induced cytopathicity in Vero cells by 50%; type: functional, cell-based; settings: Mammarenavirus tacaribeense
Human respirovirus 3 = assay: Concentration required to inhibit parainfluenza-3 induced cytopathicity in Vero cells by 50%; type: functional, organism-based; settings: Human respirovirus 3, Vero; in short: as §3
Coxsackievirus = assay: Concentration required to inhibit Coxsackie induced cytopathicity in HeLa cells by 50%; type: functional, organism-based; in short: as §3

`CCCCCCCCCCCCSCCCCCCCCCCCCCCCCCCCCCCCCCCCCCCCCCCCCCCCCCCCCCCCCCCCCCCCCCCCCCCCCCCCCCCCCCCCCCCCCC(=O)N(CC)CCCCCCCCCCC(=O)[O-].[Na+]` showed an IC50 [1] of 5 mg/L and a CC50 (CEM-4) of 30 mg/L.
Work on `CCCCCCCCCCCCSCCCCCCCCCCCCCCCCCCCCCCC(=O)N(CC)CCCCCCCCCCC(=O)[O-].[Na+]` yielded an IC50 [1] of 4 mg/L and a CC50 (CEM-4) of 50 mg/L.
With `CCCCCCCCCCCCSCCCCCCCCCCCCCCCCCCCCCCCCCCCCC(=O)NCCCCCCCCCCC(=O)NCC(=O)[O-].[Na+]` the IC50 [1] was 194 mg/L and the CC50 (CEM-4) was over 300 mg/L.
`CCCCCCCCCCCCSCCCCCCCCCCCCCCCCCCCCCCCCCCCCCCCCCCCCCCCCCCCCCCCCCCCCCCCCCCCCC(=O)N(CC)CCCCCCCCCCC(=O)NCCC(=O)[O-].[Na+]` was tested, and the IC50 [2] was “Not Active” and the CC50 (CEM-4) was over 100 mg/L.
`CCCCCCCCCCCCSCCCCCCCCCCCCCCC(=O)NCCCCCCCCCCC(=O)NCC(=O)[O-].[Na+]` gave an IC50 [1] of 15 mg/L and a CC50 (CEM-4) of over 300 mg/L.
Molecule `CCCCCCCCCCCCSCCCCCCCCC(=O)N(CC)CCCCCCCCCCC(=O)[O-].[Na+]` has an IC50 [1] of 25 mg/L and a CC50 (CEM-4) of 100 mg/L.
`CCCCCCCCCCCCSCCCCCCCCCCCCCCCCCCCCCCCCCCCCCCC(=O)N(CC)CCCCCCCCCCC(=O)NCC(=O)[O-].[Na+]` gave an IC50 [1] of 4 mg/L and a CC50 (CEM-4) of 80 mg/L.
`CCCCCCCCCCCCSCCCCCCCCCCCCC(=O)NCCCCCCCCCCC(=O)NCCC(=O)[O-].[Na+]` gave an IC50 [3] of over 200 mg/L, an MMC (Vero) of over 200 µg/mL and an IC50 [4] of 10 mg/L. The MMC (E6SM) was over 200 µg/mL, the IC50 (Human alphaherpesvirus 1 [5]) was 20 mg/L and the IC50 (Semliki Forest virus) was over 200 mg/L. For the same molecule, the IC50 [6] was 10 mg/L, the IC50 [7] was 12 mg/L and the IC50 (Human alphaherpesvirus 1 [8]) was 20 mg/L. It also gave an IC50 (Vaccinia virus) of over 200 mg/L, an IC50 (Human alphaherpesvirus 2) of 20 mg/L and an IC50 [9] of 3 mg/L. It also gave a CC50 (MT4) of over 250 mg/L, an IC50 (Sindbis virus) of over 200 mg/L and an IC50 [10] of over 200 mg/L. The IC50 (Human betaherpesvirus 5 [11]) was 20 mg/L, the MMC (HeLa) was over 200 µg/mL and the MMC (HEL) was over 50 µg/mL. The IC50 (Junin virus) was 43 mg/L, the IC50 [2] was “Not Active” and the IC50 (Poliovirus 1) was over 200 mg/L. For the same molecule, the IC50 (Human betaherpesvirus 5 [12]) was 25 mg/L, the CC50 (CEM-4) was 42 mg/L and the IC50 (Tacaribe virus) was 50 mg/L. The IC50 (Human respirovirus 3) was over 200 mg/L and the IC50 (Coxsackievirus) was over 200 mg/L.
`CCCCCCCCCCCCSCCCCCCC(=O)NCCCCCCCCCCC(=O)NCCC(=O)[O-].[Na+]` was tested, and the IC50 [2] was “Not Active” and the CC50 (CEM-4) was over 300 mg/L.
With `CCCCCCCCCCCCSCCCCCCCCCCCCCCCCC(=O)NCCCCCCCCCCC(=O)NCCC(=O)[O-].[Na+]` the IC50 [2] was “Not Active” and the CC50 (CEM-4) was over 100 mg/L.
`CCCCCCCCCCCCSCCCCCCC(=O)N(CC)CCCCCCCCCCC(=O)NCC(=O)[O-].[Na+]` was tested, and the IC50 [2] was “Not Active” and the CC50 (CEM-4) was 50 mg/L.
`CCCCCCCCCCCCSCCCCCCCCCCCCCCCCCCCCCCCCCCCCCCCCCCCCCCCCC(=O)N(C)CCCCCCCCCCC(=O)[O-].[Na+]` was tested, and the IC50 [2] was “Not Active” and the CC50 (CEM-4) was over 200 mg/L.
In the case of `CCCCCCCCCCCCSCCCCCCCCCCCCCCCCCCCCCCC(=O)NCCCCCCCCCCC(=O)[O-].[Na+]`, the IC50 [3] is reported as over 100 mg/L, the IC50 [4] is reported as 150 mg/L and the MMC (E6SM) is reported as over 200 µg/mL. The IC50 (Human alphaherpesvirus 1 [5]) was over 100 mg/L, the IC50 (Semliki Forest virus) was over 100 mg/L and the IC50 [6] was 150 mg/L. It also gave an IC50 [7] of 69 mg/L, an IC50 (Human alphaherpesvirus 1 [8]) of over 100 mg/L and an IC50 (Vaccinia virus) of over 100 mg/L. The IC50 (Human alphaherpesvirus 2) was over 100 mg/L, the IC50 [9] was 55 mg/L and the CC50 (MT4) was over 250 mg/L. The IC50 (Sindbis virus) was over 100 mg/L, the IC50 [10] was over 100 mg/L and the IC50 (Human betaherpesvirus 5 [11]) was over 50 mg/L. It also gave an MMC (HeLa) of over 200 µg/mL, an MMC (HEL) of over 50 µg/mL and an IC50 (Junin virus) of over 50 mg/L. The IC50 [2] was “Not Active”, the IC50 (Poliovirus 1) was over 200 mg/L and the IC50 (Human betaherpesvirus 5 [12]) was over 50 mg/L. The CC50 (CEM-4) was 99 mg/L, the IC50 (Tacaribe virus) was over 50 mg/L and the IC50 (Human respirovirus 3) was over 100 mg/L. It also gave an IC50 (Coxsackievirus) of over 200 mg/L.
`CCCCCCCCCCCCSCCCCCCCCCCC(=O)N(CC)CCCCCCCCCCC(=O)NCC(=O)[O-].[Na+]` gave an IC50 [1] of 120 mg/L and a CC50 (CEM-4) of over 100 mg/L.
